The values that follow come from ChEMBL document CHEMBL1147446, “Antagonists of human CCR5 receptor containing 4-(pyrazolyl)piperidine side chains. Part 3: SAR studies on the benzylpyrazole segment” (Bioorg Med Chem Lett, 2004).

Molecules are shown by their SMILES. A value given as a limit tells only on which side of the number the result lay.

A short description of series [1]: in vivo. The settings on record: rat.
A short description of series [2]: in vivo. The settings on record: rat. The source holds these as a separate data set.
Series [3] has as its system HeLa. The series can be described thus: Antiviral activities in a cell culture HIV-1 infectivity inhibition assay using HeLa cells. The format is functional. The settings on record: Homo sapiens.
Series [4] is described as follows: in vivo. Conditions: rat, plasma.
Series [5] concerns HeLa. Kind of series: Antiviral activities in a cell culture HIV-1 infectivity inhibition assay using HeLa cells plus 50% normal human serum. The format is functional.
Series [6] concerns the target C-C chemokine receptor type 5 (Homo sapiens, UniProt P51681). The series can be described thus: Inhibitory concentration for displacement of [125I]-MIP-1 alpha from recombinant human CC chemokine receptor 5 (CCR5) expressed in CHO cell. The format is cell-based. In outline:
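Competitive binding to CCR5 on CHO cell membranes, read as displacement of [125I]-labeled MIP-1α. IC50 values are means of triplicate determinations. Standard errors were normally <15% within an assay. Assay-to-assay variation was within ±2-fold, judged from a standard compound.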
Background: Displacement assays read how much labelled ligand stays bound in the presence of the test substance.

Chain of C-C chemokine receptor type 5 (P51681 whole entry): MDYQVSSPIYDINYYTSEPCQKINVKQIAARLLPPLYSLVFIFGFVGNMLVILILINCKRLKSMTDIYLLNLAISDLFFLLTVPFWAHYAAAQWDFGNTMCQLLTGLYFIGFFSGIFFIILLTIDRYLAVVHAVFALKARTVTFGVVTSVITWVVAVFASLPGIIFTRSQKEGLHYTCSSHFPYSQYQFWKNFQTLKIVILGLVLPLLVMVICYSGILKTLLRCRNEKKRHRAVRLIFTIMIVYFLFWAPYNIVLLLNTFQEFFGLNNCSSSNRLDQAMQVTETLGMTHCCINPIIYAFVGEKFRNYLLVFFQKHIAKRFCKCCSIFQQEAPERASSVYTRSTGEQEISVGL

`CC[C@@H](C)[C@H](C(=O)O)N1C[C@H](CN2CCC(c3cc(Cc4ccc(OC(C)(C)C)cc4)nn3CC)CC2)[C@@H](c2cccc(F)c2)C1`: the half-life in series [1] is 2.7 h. Also, in series [2], the bioavailability was found to be 23%. For the same molecule, the concentration for an effect of 90% (IC90) is under 0.14 nM in series [3] and 3.7 nM in series [5]. This molecule also displayed a clearance in series [4] of 0.97 mL/min/kg. Moreover, the half-maximal inhibitory concentration (IC50) in series [6] turned out to be 1.6 nM.
`CCn1nc(Cc2ccc(OC(C)C)cc2)cc1C1CCN(C[C@H]2CN([C@@H](C(=O)O)C(C)(C)C)C[C@@H]2c2cccc(F)c2)CC1`: the half-life in series [1] was 1.4 h. Moreover, in series [2], the bioavailability was 49%. The concentration for an effect of 90% (IC90) in series [3] is under 0.14 nM; in series [5], 11 nM. The same molecule yielded a clearance in series [4] of 0.98 mL/min/kg. For the same molecule, in series [6], the IC50 was determined as 0.7 nM.
`CCn1nc(Cc2ccc(F)cc2)cc1C1CCN(C[C@H]2CN([C@@H](C(=O)O)C(C)C)C[C@@H]2c2cccc(F)c2)CC1` showed a half-life in series [1] of 0.91 h. Further, in series [2], the bioavailability was found to be 7.8%. The IC90 in series [3] was 11 nM; in series [5] it was over 300 nM. The same molecule displayed a clearance in series [4] of 7.6 mL/min/kg. Moreover, in series [6], the half-maximal inhibitory concentration (IC50) was 1.1 nM.
On to `CCn1nc(Cc2cccc(F)c2)cc1C1CCN(C[C@H]2CN([C@@H](C(=O)O)C(C)C)C[C@@H]2c2cccc(F)c2)CC1`, for which the half-life in series [1] was 0.8 h. The molecule also returned a bioavailability in series [2] of 40%. Further, the IC90 in series [3] turned out to be 11 nM; in series [5], 300 nM. The clearance in series [4] was determined as 3.9 mL/min/kg. The IC50 in series [6] was determined as 1.3 nM.
Molecule `CCn1nc(Cc2ccc(OC(C)(C)C)cc2)cc1C1CCN(C[C@H]2CN([C@@H](C(=O)O)C3CCCCC3)C[C@@H]2c2cccc(F)c2)CC1` showed a half-life in series [1] of 1 h. In series [2], this molecule came in with a bioavailability of 19%. Also, the IC90 in series [3] is under 0.14 nM; in series [5] it was 11 nM. This molecule also registered a clearance in series [4] of 27 mL/min/kg. Besides, the IC50 in series [6] stood at 0.5 nM.
`CCn1nc(Cc2ccc(-c3ccccc3)cc2)cc1C1CCN(C[C@H]2CN([C@@H](C(=O)O)C(C)(C)C)C[C@@H]2c2cccc(F)c2)CC1`: in series [1], the half-life is 8.9 h. Besides, the bioavailability in series [2] was 33%. For the same molecule, the IC90 came to 1.2 nM in series [3] and 100 nM in series [5]. Moreover, the clearance in series [4] came to 0.23 mL/min/kg. In addition, the half-inhibitory concentration (IC50) in series [6] amounted to 0.6 nM.
In series [1], `CCn1nc(Cc2ccc(OC3CCC3)cc2)cc1C1CCN(C[C@H]2CN([C@@H](C(=O)O)C(C)(C)C)C[C@@H]2c2cccc(F)c2)CC1` showed a half-life of 3.5 h. This molecule had a bioavailability in series [2] of 65%. Further, the values for the IC90 in series [3] and in series [5] were 0.4 nM and 33 nM, respectively. In series [4], the clearance turned out to be 0.62 mL/min/kg. Besides, the IC50 in series [6] came out at 0.7 nM.
In turn, `CC[C@H](C)[C@H](C(=O)O)N1C[C@H](CN2CCC(c3cc(Cc4ccc(C(C)(C)C)cc4)nn3CC)CC2)[C@@H](c2cccc(F)c2)C1` gave a half-life in series [1] of 1.4 h. This molecule also had a bioavailability in series [2] of 9.2%. Moreover, the 90% effect concentration (IC90) in series [3] is 0.4 nM; in series [5], 11 nM. This molecule had a clearance in series [4] of 1.6 mL/min/kg. The IC50 in series [6] came out at 0.3 nM.
Turning to `CC[C@H](C)[C@H](C(=O)O)N1C[C@H](CN2CCC(c3cc(Cc4ccc(OC(C)(C)C)cc4)nn3CC)CC2)[C@@H](c2cccc(F)c2)C1`, the half-life in series [1] was 1.1 h. In series [2], this molecule yielded a bioavailability of 76%. In addition, the results for the concentration for an effect of 90% (IC90) in series [3] and in series [5] were under 0.14 nM and 11 nM, respectively. In series [4], this molecule returned a clearance of 4 mL/min/kg. The IC50 in series [6] amounted to 1.3 nM.
Turning to `CCn1nc(Cc2ccc(-c3ccccc3)cc2)cc1C1CCN(C[C@H]2CN([C@@H](C(=O)O)C(C)C)C[C@@H]2c2cccc(F)c2)CC1`, the half-life in series [1] was 5.7 h. Besides, the bioavailability in series [2] is 26%. The values for the IC90 in series [3] and in series [5] were under 0.14 nM and 100 nM, respectively. Further, the clearance in series [4] turned out to be 0.32 mL/min/kg. Also, the IC50 in series [6] amounted to 0.3 nM.
In the case of `CC[C@H](C)[C@H](C(=O)O)N1C[C@H](CN2CCC(c3cc(Cc4ccc(C(C)C)cc4)nn3CC)CC2)[C@@H](c2cccc(F)c2)C1`, the half-life in series [1] came out at 1.18 h. In series [2], the bioavailability worked out at 19%. The IC90 in series [3] was under 0.14 nM; in series [5], 11 nM. This molecule also gave a clearance in series [4] of 3.3 mL/min/kg. The half-maximal inhibitory concentration (IC50) in series [6] worked out at 0.3 nM.
For the molecule `CC[C@@H](C)[C@H](C(=O)O)N1C[C@H](CN2CCC(c3cc(Cc4ccc(OC5CCC5)cc4)nn3CC)CC2)[C@@H](c2cccc(F)c2)C1`, in series [1], the half-life is 2.1 h. For the same molecule, in series [2], the bioavailability amounted to 26%. Further, the concentration for an effect of 90% (IC90) in series [3] is under 0.14 nM; in series [5], 33 nM. The molecule further displayed a clearance in series [4] of 0.75 mL/min/kg. For the same molecule, the half-maximal inhibitory concentration (IC50) in series [6] amounted to 0.4 nM.
`CC[C@H](C)[C@H](C(=O)O)N1C[C@H](CN2CCC(c3cc(Cc4ccc(OC5CC5)cc4)nn3CC)CC2)[C@@H](c2cccc(F)c2)C1` showed a half-life in series [1] of 1 h. In series [2], this molecule returned a bioavailability of 36%. The IC90 in series [3] was under 0.14 nM; in series [5] it was 11 nM. This molecule registered a clearance in series [4] of 1.9 mL/min/kg. In addition, in series [6], the IC50 was found to be 0.3 nM.
As for `CCOc1cccc(Cc2cc(C3CCN(C[C@H]4CN([C@@H](C(=O)O)[C@@H](C)CC)C[C@@H]4c4cccc(F)c4)CC3)n(CC)n2)c1`, the concentration for an effect of 90% (IC90) in series [3] was under 0.14 nM; in series [5], 100 nM. Also, the IC50 in series [6] was found to be 0.9 nM.
For `CC[C@@H](C)[C@H](C(=O)O)N1C[C@H](CN2CCC(c3cc(Cc4ccccc4)nn3CC)CC2)[C@@H](c2cccc(F)c2)C1` the same measures were 0.4 nM, 300 nM and 0.9 nM.
On the same counts, the results for `CCn1nc(Cc2ccc(Oc3ccccc3)cc2)cc1C1CCN(C[C@H]2CN([C@@H](C(=O)O)C3CCCCC3)C[C@@H]2c2cccc(F)c2)CC1` are 1.2 nM, 100 nM and 0.5 nM.
Take `CCn1nc(Cc2ccc(C#N)cc2)cc1C1CCN(C[C@H]2CN([C@@H](C(=O)O)C(C)C)C[C@@H]2c2cccc(F)c2)CC1`: the concentration for an effect of 90% (IC90) in series [3] was determined as 1.2 nM; in series [5], 100 nM. Moreover, the IC50 in series [6] came out at 3.1 nM.
On the same counts, the results for `CC[C@H](C)[C@H](C(=O)O)N1C[C@H](CN2CCC(c3cc(Cc4ccc(OC(F)F)cc4)nn3CC)CC2)[C@@H](c2cccc(F)c2)C1` are under 0.14 nM, 11 nM and 0.3 nM.
For `CCOc1cccc(Cc2cc(C3CCN(C[C@H]4CN([C@@H](C(=O)O)[C@H](C)CC)C[C@@H]4c4cccc(F)c4)CC3)n(CC)n2)c1` the same measures were under 0.14 nM, over 300 nM and 0.8 nM.
For `CCn1nc(Cc2ccc(OC)c(C#N)c2)cc1C1CCN(C[C@H]2CN([C@@H](C(=O)O)C(C)(C)C)C[C@@H]2c2cccc(F)c2)CC1` the same measures were under 0.14 nM, 33 nM and 0.9 nM.
`CCn1nc(Cc2ccc(C)cc2)cc1C1CCN(C[C@H]2CN([C@@H](C(=O)O)C(C)(C)C)C[C@@H]2c2cccc(F)c2)CC1`: the values for the IC90 in series [3] and in series [5] were under 0.14 nM and 33 nM, respectively. In addition, the IC50 in series [6] is 0.6 nM.
On the same counts, the results for `CCn1nc(Cc2ccc(OC(F)F)cc2)cc1C1CCN(C[C@H]2CN([C@@H](C(=O)O)C(C)C)C[C@@H]2c2cccc(F)c2)CC1` are under 0.14 nM, 100 nM and 0.5 nM.
For `CCn1nc(Cc2ccc(OC(F)(F)F)cc2)cc1C1CCN(C[C@H]2CN([C@@H](C(=O)O)C(C)C)C[C@@H]2c2cccc(F)c2)CC1` the same measures were 3.7 nM, 300 nM and 0.8 nM.

A word on the half-life: it is the time in which the quantity being followed falls by half. Low readings indicate fast loss, high ones slow loss. One may read the bioavailability as the share of a dose that reaches the circulation, judged against a reference dose that is usually intravenous. Low readings indicate poor availability, high ones good availability. In general, IC90 refers to the concentration needed for an effect of 90%. In general, clearance refers to the volume of plasma or blood freed of the substance per unit of time. Lower therefore signals inefficient removal. In general, IC50 refers to the concentration that gives 50% inhibition.
